In ChEMBL document CHEMBL1122688, “Antimycotic azoles. 7. Synthesis and antifungal properties of a series of novel triazol-3-ones” (1984):

Assays:
[1] = In vivo activity against microsporosis guinea pig, measured as the ratio of animals cured/animals infected (C/I) at dose 20 mg/kg; C/I = 2/2; format: functional
[2] = tested on: Cryptococcus neoformans; assay: In vitro antifungal activity against Cryptococcus neoformans; format: functional
In short: (§1)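 Fungal growth-inhibition screen (Godefroi method) against dermatophytes, yeasts, moulds and other fungi. The value is the lowest concentration (µg/mL) giving total inhibition of growth, tested up to 100 µg/mL.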

[3] = tested on: Trichophyton rubrum; assay: In vitro antifungal activity against Trichophyton rubrum; format: functional; in short: as §1
[4] = In vitro antifungal activity against Mucor sp; format: functional; in short: as §1
[5] = tested on: Phialophora verrucosa; assay: In vitro antifungal activity against Phialophora verrucosa; format: functional; in short: as §1
[6] = tested on: Candida albicans; assay: In vitro antifungal activity against Candida albicans; format: functional; in short: as §1
[7] = In vivo activity against vaginal candidoses in rats, measured as the ratio of animals cured/animals infected (C/I) at dose 2.5 mg/kg; C/I = 0/2; format: functional
[8] = tested on: Saprolegnia; assay: In vitro antifungal activity against Saprolegnia sp; format: functional; in short: as §1
[9] = tested on: Microsporum canis; assay: In vitro antifungal activity against Microsporum canis; format: functional; in short: as §1
[10] = tested on: Trichophyton benhamiae; assay: In vitro antifungal activity against Trichophyton mentagrophytes; format: functional, Arthroderma benhamiae; in short: as §1
[11] = tested on: Sporothrix schenckii; assay: In vitro antifungal activity against Sporothrix schenck ii; format: functional; in short: as §1
[12] = tested on: Aspergillus fumigatus; assay: In vitro antifungal activity against Aspergillus fumigatus; format: functional; in short: as §1
[13] = tested on: Candida tropicalis; assay: In vitro antifungal activity against Candida tropicalis; format: functional; in short: as §1
[14] = In vivo activity against microsporosis guinea pig, measured as the ratio of animals cured/animals infected (C/I) at dose 10 mg/kg; C/I = 0/2; format: functional
[15] = In vivo activity against vaginal candidoses in rats, measured as the ratio of animals cured/animals infected (C/I) at dose 10 mg/kg; C/I = 3/4; format: functional
[16] = In vivo activity against vaginal candidoses in rats, measured as the ratio of animals cured/animals infected (C/I) at dose 10 mg/kg; C/I = 2/2; format: functional
[17] = tested on: Rattus norvegicus; assay: In vivo activity against vaginal candidoses in rats, measured as the ratio of animals cured/animals infected (C/I) at dose 1.25 mg/kg; C/I = 5/6; format: functional
[18] = In vivo activity against vaginal candidoses in rats, measured as the ratio of animals cured/animals infected (C/I) at dose 2.5 mg/kg; C/I = 4/6; format: functional
[19] = In vivo activity against microsporosis guinea pig, measured as the ratio of animals cured/animals infected (C/I) at dose 10 mg/kg; C/I = 1/8; format: functional
[20] = In vivo activity against microsporosis guinea pig, measured as the ratio of animals cured/animals infected (C/I) at dose 2.5 mg/kg; C/I = 0/2; format: functional
[21] = In vivo activity against vaginal candidoses in rats, measured as the ratio of animals cured/animals infected (C/I) at dose 0.63 mg/kg; C/I = 4/8; format: functional
[22] = In vivo activity against microsporosis guinea pig, measured as the ratio of animals cured/animals infected (C/I) at dose 1.25 mg/kg; C/I = 0/2; format: functional
[23] = In vivo activity against microsporosis guinea pig, measured as the ratio of animals cured/animals infected (C/I) at dose 1.25 mg/kg; C/I = 0/6; format: functional
[24] = In vivo activity against vaginal candidoses in rats, measured as the ratio of animals cured/animals infected (C/I) at dose 10 mg/kg; C/I = 6/6; format: functional
[25] = In vivo activity against vaginal candidoses in rats, measured as the ratio of animals cured/animals infected (C/I) at dose 0.63 mg/kg; C/I = 3/10; format: functional
[26] = In vivo activity against microsporosis guinea pig, measured as the ratio of animals cured/animals infected (C/I) at dose 2.5 mg/kg; C/I = 0/5; format: functional
[27] = tested on: Rattus norvegicus; assay: In vivo activity against vaginal candidoses in rats, measured as the ratio of animals cured/animals infected (C/I) at dose 1.25 mg/kg; C/I = 9/10; format: functional
[28] = In vivo activity against vaginal candidoses in rats, measured as the ratio of animals cured/animals infected (C/I) at dose 2.5 mg/kg; C/I = 9/10; format: functional
[29] = In vivo activity against vaginal candidoses in rats, measured as the ratio of animals cured/animals infected (C/I) at dose 2.5 mg/kg; C/I = 1/4; format: functional
[30] = In vivo activity against vaginal candidoses in rats, measured as the ratio of animals cured/animals infected (C/I) at dose 0.63 mg/kg; C/I = 0/2; format: functional
[31] = In vivo activity against microsporosis guinea pig, measured as the ratio of animals cured/animals infected (C/I) at dose 1.25 mg/kg; 0/4; format: functional
[32] = In vivo activity against vaginal candidoses in rats, measured as the ratio of animals cured/animals infected (C/I) at dose 0.63 mg/kg; 1/6; format: functional
[33] = In vivo activity against microsporosis guinea pig, measured as the ratio of animals cured/animals infected (C/I) at dose 10 mg/kg; 2/2; format: functional
[34] = In vivo activity against vaginal candidoses in rats, measured as the ratio of animals cured/animals infected (C/I) at dose 1.25 mg/kg; 1/2; format: functional
[35] = In vivo activity against vaginal candidoses in rats, measured as the ratio of animals cured/animals infected (C/I) at dose 2.5 mg/kg; 3/6; format: functional
[36] = In vivo activity against microsporosis guinea pig, measured as the ratio of animals cured/animals infected (C/I) at dose 2.5 mg/kg; 4/6; format: functional
[37] = In vivo activity against microsporosis guinea pig, measured as the ratio of animals cured/animals infected (C/I) at dose 20 mg/kg; C/I = 1/6

SMILES | Inhibition [2] | Inhibition [3] | Inhibition [4] | Inhibition [5] | Inhibition [6] | C/I ratio [7] | Inhibition [8] | Inhibition [9] | Inhibition [10] | Inhibition [11] | Inhibition [12] | Inhibition [13] | C/I ratio [19] | further results
Cc1nn(C)c(=O)n1-c1ccc(N2CCN(c3ccc(OC[C@@H]4COC(Cn5ccnc5)(c5ccc(Cl)cc5Cl)O4)cc3)CC2)cc1 (some centres undefined) | >100 µg/mL | 100 µg/mL | >100 µg/mL | >100 µg/mL | 100 µg/mL | 0 | >100 µg/mL | 100 µg/mL | 10 µg/mL | >100 µg/mL | 100 µg/mL | > 100 µg/mL | – | C/I ratio [1]: 2; C/I ratio [14]: 0; C/I ratio [15]: 0.75
Cn1ncn(-c2ccc(N3CCN(c4ccc(OC[C@@H]5COC(Cn6cncn6)(c6ccc(Cl)cc6Cl)O5)cc4)CC3)cc2)c1=O (some centres undefined) | 100 µg/mL | 10 µg/mL | >100 µg/mL | 100 µg/mL | 100 µg/mL | – | >100 µg/mL | >100 µg/mL | 1 µg/mL | >100 µg/mL | >100 µg/mL | 10 µg/mL | 1 | C/I ratio [16]: 1; C/I ratio [17]: 5; C/I ratio [18]: 4; C/I ratio [20]: 0; C/I ratio [21]: 0.5; C/I ratio [22]: 0
CCCn1ncn(-c2ccc(N3CCN(c4ccc(OC[C@@H]5COC(Cn6cncn6)(c6ccc(Cl)cc6Cl)O5)cc4)CC3)cc2)c1=O (some centres undefined) | 100 µg/mL | 1 µg/mL | >100 µg/mL | >100 µg/mL | >100 µg/mL | – | >100 µg/mL | >100 µg/mL | 100 µg/mL | >100 µg/mL | >100 µg/mL | 100 µg/mL | 1 | C/I ratio [23]: 0; C/I ratio [24]: 6; C/I ratio [25]: 0.3; C/I ratio [26]: 0; C/I ratio [27]: 0.9; C/I ratio [28]: 9
CCCn1nc(C)n(-c2ccc(N3CCN(c4ccc(OC[C@@H]5COC(Cn6cncn6)(c6ccc(Cl)cc6Cl)O5)cc4)CC3)cc2)c1=O (some centres undefined) | 100 µg/mL | >100 µg/mL | >100 µg/mL | >100 µg/mL | 100 µg/mL | – | >100 µg/mL | >100 µg/mL | 1 µg/mL | >100 µg/mL | >100 µg/mL | 100 µg/mL | – | C/I ratio [29]: 1; C/I ratio [30]: 0
C=CCn1ncn(-c2ccc(N3CCN(c4ccc(OC[C@@H]5COC(Cn6cncn6)(c6ccc(Cl)cc6Cl)O5)cc4)CC3)cc2)c1=O (some centres undefined) | – | – | – | – | – | – | – | – | – | – | – | – | – | C/I ratio [31]: 0; C/I ratio [32]: 1; C/I ratio [33]: 2; C/I ratio [34]: 1; C/I ratio [35]: 0.5; C/I ratio [36]: 0.667; Lowest level of total inhibition [9]: > 100 µg/mL
CCCCn1ncn(-c2ccc(N3CCN(c4ccc(OC[C@@H]5COC(Cn6cncn6)(c6ccc(Cl)cc6Cl)O5)cc4)CC3)cc2)c1=O (some centres undefined) | >100 µg/mL | >100 µg/mL | >100 µg/mL | >100 µg/mL | >100 µg/mL | 0 | >100 µg/mL | >100 µg/mL | 100 µg/mL | >100 µg/mL | >100 µg/mL | >100 µg/mL | – | C/I ratio [37]: 1
